Test results: paper PMC6055619 (British Journal of Haematology, 2018)
Entries after “also recorded” stand apart in the source; their conditions may differ.

What was measured:
[1] = Ixazomib plasma pharmacokinetics, non-compartmental analysis; format: in vivo, human; details: for AUC(0-t): 3 mg, AUC0–72, geometric mean (%CV), RP2D 3·0 mg
How it was run: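 Phase 1 patients took fixed oral ixazomib 3·0 or 3·7 mg on an empty stomach (≥1 h before or ≥2 h after a meal), on days 1, 4, 8 and 11 of a 21-day cycle. Co-dosing was lenalidomide 25 mg on days 1–14 plus dexamethasone 20 mg. Serial plasma samples were taken, and non-compartmental parameters were calculated on cycle 1 days 1 and 11. Values are reported as geometric mean (%CV).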

[2] = system: patients with NDMM; assay: Phase 1 dose escalation; format: in vivo, human; details: twice-weekly ixazomib 3·0 or 3·7 mg plus Rd
How it was run: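 Phase 1 tested two fixed ixazomib doses (3·0 and 3·7 mg) with a standard 3 + 3 scheme, scoring DLTs during cycle 1. MTD was the highest dose with ≤1 of 6 evaluable patients having a DLT. RP2D selection also used response rates and toxicity over later cycles.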

[3] = ref Gupta et al, 2015b; cited from earlier work
[4] = system: patients with NDMM; assay: Adverse events graded by NCI CTCAE v4·03; format: in vivo, human
How it was run: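 AEs were recorded throughout treatment and for 30 days after the last dose, and graded by NCI CTCAE v4·03 in all patients given ≥1 dose of any study drug. Maintenance patients had responding or stable disease after 16 cycles of ixazomib-Rd induction. They then took single-agent oral ixazomib on days 1, 4, 8 and 11 of 21-day cycles, at the last-tolerated induction dose, until progression or unacceptable toxicity.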

[5] = during single-agent ixazomib maintenance
[6] = patients who received single-agent ixazomib maintenance
[7] = received maintenance, n = 18, new-onset AEs during cycle ≥17

CC(C)C[C@H](NC(=O)CNC(=O)c1cc(Cl)ccc1Cl)B(O)O [ixazomib]
Tmax ([1]; human, plasma, oral): 1 h
AUC(0-t) ([1]; human, plasma, oral, day 1): 315 ng·h/mL
AUC(0-t) ([1]; human, plasma, oral, day 11): 1110 ng·h/mL
Pharmacokinetic interaction of ixazomib with Rd ([1]; pharmacokinetic data similar to other studies): no pharmacokinetic interaction
Dose-limiting toxicities in cycle 1 [2]: No dose‐limiting toxicities; also recorded: no DLTs
Effects on QTc or heart rate [3]: no clinically meaningful effects
New-onset drug-related grade 3 PN NEC ([4]; during maintenance): 6%
New-onset drug-related grade 3 hyperglycaemia ([4]; during maintenance): 0%
New-onset drug-related grade 3 rashes, eruptions and exanthems NEC ([4]; during maintenance): 6%
New-onset drug-related PN NEC [4, 5]: 28%
New-onset drug-related fatigue [4, 5]: 11%
New-onset drug-related rashes, eruptions and exanthems NEC [4, 5]: 17%
New-onset AEs resulting in dose reductions ([4]; patients who received ixazomib maintenance): 33%
New-onset drug-related AEs during maintenance [4, 6]: 89%
New-onset drug-related grade 3 AEs during maintenance [4, 6]: 28%
On-study deaths ([4]; received maintenance, n = 18, cycle ≥17): 0 n (%)
AE resulting in any study drug dose reduction [4, 7]: 6 (33) n (%)
AE resulting in discontinuation [4, 7]: 3 (17) n (%)
Any AE [4, 7]: 16 (89) n (%)
Any SAE [4, 7]: 2 (11) n (%)
Any drug-related AE [4, 7]: 16 (89) n (%)
Any drug-related SAE [4, 7]: 2 (11) n (%)
Any drug-related grade ≥3 AE [4, 7]: 5 (28) n (%)
Any grade ≥3 AE [4, 7]: 8 (44) n (%)
Drug-related ALT increased, All-grade [4, 7]: 1 (6) n (%)
Drug-related ALT increased, Grade 3 [4, 7]: 0 n (%)
Drug-related Anxiety, All-grade [4, 7]: 0 n (%)
Drug-related Anxiety, Grade 3 [4, 7]: 0 n (%)
Drug-related Constipation, All-grade [4, 7]: 0 n (%)
Drug-related Constipation, Grade 3 [4, 7]: 0 n (%)
Drug-related Diarrhoea, All-grade [4, 7]: 5 (28) n (%)
Drug-related Diarrhoea, Grade 3 [4, 7]: 1 (6) n (%)
Drug-related Dizziness, All-grade [4, 7]: 1 (6) n (%)
Drug-related Dizziness, Grade 3 [4, 7]: 0 n (%)
Drug-related Dysgeusia, All-grade [4, 7]: 0 n (%)
Drug-related Dysgeusia, Grade 3 [4, 7]: 0 n (%)
Drug-related Fatigue, All-grade [4, 7]: 2 (11) n (%)
Drug-related Fatigue, Grade 3 [4, 7]: 0 n (%)
Drug-related Hyperglycaemia, All-grade [4, 7]: 2 (11) n (%)
Drug-related Hyperglycaemia, Grade 3 [4, 7]: 0 n (%)
Drug-related Hyponatraemia, All-grade [4, 7]: 0 n (%)
Drug-related Hyponatraemia, Grade 3 [4, 7]: 0 n (%)
Drug-related Insomnia, All-grade [4, 7]: 0 n (%)
Drug-related Insomnia, Grade 3 [4, 7]: 0 n (%)
Drug-related Muscle spasms, All-grade [4, 7]: 0 n (%)
Drug-related Muscle spasms, Grade 3 [4, 7]: 0 n (%)
Drug-related Muscular weakness, All-grade [4, 7]: 2 (11) n (%)
Drug-related Muscular weakness, Grade 3 [4, 7]: 1 (6) n (%)
Drug-related Nausea, All-grade [4, 7]: 6 (33) n (%)
Drug-related Nausea, Grade 3 [4, 7]: 1 (6) n (%)
Drug-related Neutropenia, All-grade [4, 7]: 0 n (%)
Drug-related Neutropenia, Grade 3 [4, 7]: 0 n (%)
Drug-related Neutrophil count decreased, All-grade [4, 7]: 1 (6) n (%)
Drug-related Neutrophil count decreased, Grade 3 [4, 7]: 1 (6) n (%)
Drug-related PN NEC, All-grade [4, 7]: 5 (28) n (%)
Drug-related PN NEC, Grade 3 [4, 7]: 1 (6) n (%)
Drug-related Peripheral oedema, All-grade [4, 7]: 2 (11) n (%)
Drug-related Peripheral oedema, Grade 3 [4, 7]: 0 n (%)
Drug-related Pneumonia, All-grade [4, 7]: 0 n (%)
Drug-related Pneumonia, Grade 3 [4, 7]: 0 n (%)
Drug-related Rashes, eruptions and exanthems NEC, All-grade [4, 7]: 3 (17) n (%)
Drug-related Rashes, eruptions and exanthems NEC, Grade 3 [4, 7]: 1 (6) n (%)
Drug-related Thrombocytopenia, All-grade [4, 7]: 0 n (%)
Drug-related Thrombocytopenia, Grade 3 [4, 7]: 0 n (%)
Drug-related Vomiting, All-grade [4, 7]: 3 (17) n (%)
Drug-related Vomiting, Grade 3 [4, 7]: 1 (6) n (%)
